For data set [1], the system named is Oryctolagus cuniculus. In words: Reduction of intraocular pressure in ocular normotensive New Zealand White rabbit administered topically to the eye measured for 0.5 to 8 hrs by tonometry (reference value: 12.00 +/- 6.81%). The class given is functional. As to conditions: topical.
The next data set addresses Carbonic anhydrase 1 (Homo sapiens, UniProt P00915). In words: Inhibition of human carbonic anhydrase 1 incubated for 15 mins by phenol red staining-based stopped flow CO2 hydrase assay.
A short description of data set [2]: Toxicity in New Zealand White rabbit assessed as induction of eye lid closure at 0.5% administered topically to the eye. Also noted: species or system Oryctolagus cuniculus. As to conditions: in vivo, topical_or_ocular. In outline:
(§1)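 Single 25 µl drop given to the left eye of albino rabbits, which were held immobile for one minute afterwards. Irritation was followed by eye throughout the experiment and scored as blinking, head shaking or eyelid closure, with the duration of closure noted in seconds.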

The nature of data set [3]: Toxicity in New Zealand White rabbit assessed as head shaking at 0.5% administered topically to the eye. Also noted: species or system Oryctolagus cuniculus. As to conditions: in vivo, topical_or_ocular. In outline: as §1
A further data set has as its target Carbonic anhydrase 12 (Homo sapiens, UniProt O43570). Kind of data set: Inhibition of human carbonic anhydrase 12 incubated for 15 mins by phenol red staining-based stopped flow CO2 hydrase assay.
Data set [4] has as its system Oryctolagus cuniculus. In words: Reduction of intraocular pressure in ocular normotensive New Zealand White rabbit at 1% administered topically to the eye measured for 0.5 to 8 hrs by tonometry. The format is functional, organism-based.
The nature of data set [5]: Toxicity in New Zealand White rabbit assessed as induction of eye lid closure at 1% administered topically to the eye. As to conditions: in vivo, topical_or_ocular. Also noted: species or system Oryctolagus cuniculus. In a few lines: as §1
Data set [6] is described as follows: Toxicity in New Zealand White rabbit assessed as head shaking at 1% administered topically to the eye. The arrangement: species or system Oryctolagus cuniculus. As to conditions: in vivo, topical_or_ocular. In outline: as §1
Data set [7] in a line: Toxicity in New Zealand White rabbit assessed as head shaking at 2% administered topically to the eye. The arrangement: species or system Oryctolagus cuniculus. As to conditions: in vivo, topical_or_ocular. In a few lines:
as §1

Data set [8] is described as follows: Toxicity in New Zealand White rabbit assessed as induction of eye lid closure at 2% administered topically to the eye. The arrangement: species or system Oryctolagus cuniculus. As to conditions: in vivo, topical_or_ocular. In a few lines:
as §1

For data set [9], the system named is Oryctolagus cuniculus. In words: Reduction of intraocular pressure in ocular normotensive New Zealand White rabbit at 2% administered topically to the eye measured for 0.5 to 8 hrs by tonometry. The format is functional, organism-based.
A further data set concerns the target Carbonic anhydrase 4 (Homo sapiens, UniProt P22748). In words: Inhibition of human carbonic anhydrase 4 incubated for 15 mins by phenol red staining-based stopped flow CO2 hydrase assay.
The target in the next data set is Carbonic anhydrase 2 (Homo sapiens, UniProt P00918). In words: Inhibition of human carbonic anhydrase 2 incubated for 15 mins by phenol red staining-based stopped flow CO2 hydrase assay.
The test system of data set [10] is Oryctolagus cuniculus. In words: Reduction of intraocular pressure in ocular normotensive New Zealand White rabbit at 0.5 % administered topically to the eye measured for 0.5 to 8 hrs by tonometry. The format is functional, organism-based.

The source of these data is ChEMBL document CHEMBL4364335, “Highly hydrophilic 1,3-oxazol-5-yl benzenesulfonamide inhibitors of carbonic anhydrase II for reduction of glaucoma-related intraocular pressure” (Bioorg Med Chem, 2019).

The structures appear in SMILES notation. The source made the active and inactive calls. The rule behind the calls is not given here.

Carbonic anhydrase 1, sequence (P00915 whole entry): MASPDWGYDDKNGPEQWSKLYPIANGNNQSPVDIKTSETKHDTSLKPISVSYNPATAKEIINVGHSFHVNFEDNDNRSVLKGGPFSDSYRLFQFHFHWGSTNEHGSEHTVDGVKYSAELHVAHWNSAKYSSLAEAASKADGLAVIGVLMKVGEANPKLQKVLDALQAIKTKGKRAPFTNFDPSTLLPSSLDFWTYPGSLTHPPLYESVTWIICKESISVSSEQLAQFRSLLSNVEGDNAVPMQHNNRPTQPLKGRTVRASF
Carbonic anhydrase 12, sequence (O43570 whole entry): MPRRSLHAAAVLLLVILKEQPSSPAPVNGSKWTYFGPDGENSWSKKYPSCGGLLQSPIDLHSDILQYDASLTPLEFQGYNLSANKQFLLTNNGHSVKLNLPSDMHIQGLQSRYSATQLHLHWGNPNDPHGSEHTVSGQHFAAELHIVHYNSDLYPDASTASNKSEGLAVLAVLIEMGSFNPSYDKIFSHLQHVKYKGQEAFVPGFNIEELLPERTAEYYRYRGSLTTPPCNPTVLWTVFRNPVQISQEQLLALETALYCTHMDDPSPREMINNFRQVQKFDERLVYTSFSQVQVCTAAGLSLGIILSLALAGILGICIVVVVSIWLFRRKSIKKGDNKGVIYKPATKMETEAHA
Carbonic anhydrase 4, sequence (P22748 whole entry): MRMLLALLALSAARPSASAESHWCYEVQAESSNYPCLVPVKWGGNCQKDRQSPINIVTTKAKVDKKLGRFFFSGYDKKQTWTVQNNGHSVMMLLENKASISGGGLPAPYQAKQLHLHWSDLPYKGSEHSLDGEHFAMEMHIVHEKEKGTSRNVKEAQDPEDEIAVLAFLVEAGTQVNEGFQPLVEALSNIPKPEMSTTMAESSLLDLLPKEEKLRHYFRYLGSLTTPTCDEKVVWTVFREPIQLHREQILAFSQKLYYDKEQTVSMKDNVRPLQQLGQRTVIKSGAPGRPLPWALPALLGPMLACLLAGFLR

Broadly, the Emax is the maximal effect, on the per cent scale that the assay sets. By Ki is commonly meant a dissociation constant, usually derived from enzyme kinetics or from competition with a known ligand. High values mean lower affinity, low ones higher affinity. In the data set on Oryctolagus cuniculus [1], `NS(=O)(=O)c1ccc(-c2cnc(C(=O)NC3CCNCC3)o2)cc1` returned a maximum response (Emax) of 19.4%. The inhibition constant (Ki) on Carbonic anhydrase 1 stood at 50.8 nM; on Carbonic anhydrase 12 it was 87.3 nM. Further, the Activity entry in [2] and in data set [3] was “Non-Toxic” in each case.
As for `NCCNC(=O)c1ncc(-c2ccc(S(N)(=O)=O)cc2)o1`, the result in the data set with Oryctolagus cuniculus [4] was Active. In addition, the Emax in the data set on Oryctolagus cuniculus [1] was 29.6%. For the same compound, the inhibition constant (Ki) stood at 101 nM on Carbonic anhydrase 1 and 90.1 nM on Carbonic anhydrase 12. In addition, the Activity entry in data set [5] and in data set [6] was “Non-Toxic” in each case.
As to `CCN[C@H]1C[C@H](C)S(=O)(=O)c2sc(S(N)(=O)=O)cc21` [DORZOLAMIDE], the Activity entry in [7] and in [8] was “Non-Toxic” throughout. Further, the Emax in the data set with Oryctolagus cuniculus [1] is 27.8%. Moreover, the result in the data set with Oryctolagus cuniculus [9] was Active.
Consider `NC1CCN(C(=O)c2ncc(-c3ccc(S(N)(=O)=O)cc3)o2)CC1`, for which, in the data set with Oryctolagus cuniculus [1], the Emax came out at 22%. Besides, the Ki was determined as 257 nM on Carbonic anhydrase 4, 61.9 nM at Carbonic anhydrase 1, 0.54 nM on Carbonic anhydrase 2 and 91.5 nM on Carbonic anhydrase 12. Also, in [2], the Activity result is reported as “Toxic”. Besides, the outcome in the data set on Oryctolagus cuniculus [10] was inactive.
With `NS(=O)(=O)c1ccc(-c2cnc(C(=O)N3CCNCC3)o2)cc1`, the result with Oryctolagus cuniculus [4] was Active. Also, in the data set with Oryctolagus cuniculus [1], the Emax is 35.6%. Further, the inhibition constant (Ki) worked out at 420 nM at Carbonic anhydrase 4, 109 nM on Carbonic anhydrase 1, 5 nM on Carbonic anhydrase 2 and 68.5 nM on Carbonic anhydrase 12. For the same compound, the Activity result in [5] and in data set [6] was “Non-Toxic” throughout.
